Measurements: ChEMBL document CHEMBL1158372, “Design, synthesis, and biological evaluation of novel triazole derivatives as inhibitors of cytochrome P450 14alpha-demethylase” (2009)
Converted amounts (≈) assume the structure as drawn.

Assays:
Assay type in all cases: functional
[1] = test system: Pichia kudriavzevii; test: Antifungal activity against Candida krusei by micro-broth dilution method
Outline: (§1)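 Broth microdilution in 96-well plates following the NCCLS method. DMSO solutions of test agents were serially diluted in growth medium, inoculated, and incubated at 35 °C. MIC80 is the first well showing roughly 80% growth reduction versus the drug-free control. C. albicans ATCC76615 and Cry. neoformans ATCC32609 served as quality-control strains. Each test was done three times; the mean of replicates is reported.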

[2] = test system: Candida parapsilosis; test: Antifungal activity against Candida parapsilosis by micro-broth dilution method; conditions: Lodderomyces parapsilosis; outline: as §1
[3] = test system: Aspergillus fumigatus; test: Antifungal activity against Aspergillus fumigatus by micro-broth dilution method; outline: as §1
[4] = test system: Trichophyton rubrum; test: Antifungal activity against Trichophyton rubrum by micro-broth dilution method; outline: as §1
[5] = test system: Cryptococcus neoformans; test: Antifungal activity against Cryptococcus neoformans ATCC 32609 after 72 hrs by micro-broth dilution method; conditions: ATCC 32609, 72 h
Outline: (§2)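 NCCLS (M27-A2) broth microdilution in 96-well format. Compounds in DMSO, serially diluted in growth medium, inoculated, incubated at 35 °C, and read at 24 h (C. albicans ATCC76615) or 72 h (Cry. neoformans ATCC32609). MIC80 is the first well with about 80% less growth than the drug-free well. Three independent runs per agent; the mean of replicates is reported.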

[6] = test system: Candida tropicalis; test: Antifungal activity against Candida tropicalis by micro-broth dilution method; outline: as §1
[7] = test system: Candida albicans; test: Antifungal activity against Candida albicans ATCC 76615 after 24 hrs by micro-broth dilution method; conditions: ATCC 76615, 24 h; outline: as §2
[8] = test system: Nannizzia gypsea; test: Antifungal activity against Microsporum gypseum by micro-broth dilution method; outline: as §1

Row | MIC80 [1] [µg/mL] | MIC80 [2] [µg/mL] | MIC80 [3] [µg/mL] | MIC80 [4] [µg/mL] | MIC80 [5] [µg/mL] | MIC80 [6] [µg/mL] | MIC80 [7] [µg/mL] | MIC80 [8] [µg/mL] | SMILES
1 | 0.25 (≈ 0.606 µM) | 1 (≈ 2.42 µM) | > 64 | 1 (≈ 2.42 µM) | 0.25 (≈ 0.606 µM) | 0.0156 (≈ 0.0378 µM) | 0.25 (≈ 0.606 µM) | 0.0625 (≈ 0.152 µM) | C=CCN(Cc1ccc(CC)cc1)CC(O)(Cn1cncn1)c1ccc(F)cc1F (configuration not stated)
2 | 16 (≈ 28.4 µM) | 4 (≈ 7.11 µM) | > 64 | 64 (≈ 114 µM) | > 64 | 16 (≈ 28.4 µM) | 0.0625 (≈ 0.111 µM) | 4 (≈ 7.11 µM) | C=CCN(Cc1ccc(C(=O)Oc2ccccc2C(=O)OC)cc1)CC(O)(Cn1cncn1)c1ccc(F)cc1F (configuration not stated)
3 | 0.25 (≈ 0.551 µM) | 0.25 (≈ 0.551 µM) | 16 (≈ 35.3 µM) | 1 (≈ 2.21 µM) | 1 (≈ 2.21 µM) | 0.25 (≈ 0.551 µM) | 1 (≈ 2.21 µM) | 1 (≈ 2.21 µM) | C=CCN(Cc1ccc(Cl)cc1Cl)CC(O)(Cn1cncn1)c1ccc(F)cc1F (configuration not stated)
4 | 1 (≈ 2.06 µM) | 1 (≈ 2.06 µM) | > 64 | 1 (≈ 2.06 µM) | 1 (≈ 2.06 µM) | 1 (≈ 2.06 µM) | 0.25 (≈ 0.516 µM) | 1 (≈ 2.06 µM) | C=CCN(Cc1ccc(C(=O)OCCCC)cc1)CC(O)(Cn1cncn1)c1ccc(F)cc1F (configuration not stated)
5 | 1 (≈ 1.82 µM) | 1 (≈ 1.82 µM) | > 64 | 4 (≈ 7.28 µM) | 1 (≈ 1.82 µM) | 1 (≈ 1.82 µM) | 0.25 (≈ 0.455 µM) | 0.25 (≈ 0.455 µM) | C=CCN(Cc1ccc(C(=O)Oc2ccc([N+](=O)[O-])cc2)cc1)CC(O)(Cn1cncn1)c1ccc(F)cc1F (configuration not stated)
6 | 0.0625 (≈ 0.155 µM) | 0.0625 (≈ 0.155 µM) | > 64 | 0.25 (≈ 0.621 µM) | 0.0625 (≈ 0.155 µM) | 0.0625 (≈ 0.155 µM) | 0.0156 (≈ 0.0388 µM) | 0.0156 (≈ 0.0388 µM) | C=CCN(Cc1cccc(F)c1)CC(O)(Cn1cncn1)c1ccc(F)cc1F (configuration not stated)
7 | 0.0625 (≈ 0.135 µM) | 0.25 (≈ 0.54 µM) | 4 (≈ 8.63 µM) | 0.25 (≈ 0.54 µM) | 0.25 (≈ 0.54 µM) | 0.25 (≈ 0.54 µM) | 0.0625 (≈ 0.135 µM) | 0.0625 (≈ 0.135 µM) | C=CCN(Cc1ccc(Br)cc1)CC(O)(Cn1cncn1)c1ccc(F)cc1F (configuration not stated)
8 | 4 (≈ 7.28 µM) | 0.25 (≈ 0.455 µM) | > 64 | 4 (≈ 7.28 µM) | 1 (≈ 1.82 µM) | 0.0625 (≈ 0.114 µM) | 0.25 (≈ 0.455 µM) | 1 (≈ 1.82 µM) | C=CCN(Cc1ccc(C(=O)Oc2cccc([N+](=O)[O-])c2)cc1)CC(O)(Cn1cncn1)c1ccc(F)cc1F (configuration not stated)
9 | 4 (≈ 6.77 µM) | 0.25 (≈ 0.423 µM) | > 64 | 1 (≈ 1.69 µM) | 4 (≈ 6.77 µM) | 0.25 (≈ 0.423 µM) | 1 (≈ 1.69 µM) | 1 (≈ 1.69 µM) | C=CCN(Cc1ccc(C(=O)Oc2ccc(C(=O)OCCC)cc2)cc1)CC(O)(Cn1cncn1)c1ccc(F)cc1F (configuration not stated)
10 | 1 (≈ 2.01 µM) | 1 (≈ 2.01 µM) | > 64 | 0.25 (≈ 0.501 µM) | 1 (≈ 2.01 µM) | 1 (≈ 2.01 µM) | 1 (≈ 2.01 µM) | 1 (≈ 2.01 µM) | C=CCN(Cc1ccc(C(=O)OCCCCC)cc1)CC(O)(Cn1cncn1)c1ccc(F)cc1F (configuration not stated)
11 | 0.0625 (≈ 0.163 µM) | 0.0625 (≈ 0.163 µM) | > 64 | 0.25 (≈ 0.65 µM) | 0.0625 (≈ 0.163 µM) | 0.0625 (≈ 0.163 µM) | 0.0039 (≈ 0.0101 µM) | 0.0039 (≈ 0.0101 µM) | C=CCN(Cc1ccccc1)CC(O)(Cn1cncn1)c1ccc(F)cc1F (configuration not stated)
12 | 0.0625 (≈ 0.149 µM) | 0.25 (≈ 0.597 µM) | > 64 | 1 (≈ 2.39 µM) | 0.25 (≈ 0.597 µM) | 0.0625 (≈ 0.149 µM) | 0.0156 (≈ 0.0372 µM) | 0.0625 (≈ 0.149 µM) | C=CCN(Cc1cccc(Cl)c1)CC(O)(Cn1cncn1)c1ccc(F)cc1F (configuration not stated)
13 | 0.0625 (≈ 0.149 µM) | 0.0625 (≈ 0.149 µM) | > 64 | 1 (≈ 2.39 µM) | 0.25 (≈ 0.597 µM) | 0.25 (≈ 0.597 µM) | 0.0156 (≈ 0.0372 µM) | 0.0625 (≈ 0.149 µM) | C=CCN(Cc1ccccc1Cl)CC(O)(Cn1cncn1)c1ccc(F)cc1F (configuration not stated)
14 | 0.0625 (≈ 0.155 µM) | 0.0625 (≈ 0.155 µM) | > 64 | 1 (≈ 2.48 µM) | 0.0625 (≈ 0.155 µM) | 0.0625 (≈ 0.155 µM) | 0.0156 (≈ 0.0388 µM) | 0.0156 (≈ 0.0388 µM) | C=CCN(Cc1ccc(F)cc1)CC(O)(Cn1cncn1)c1ccc(F)cc1F (configuration not stated)
15 | 0.0625 (≈ 0.157 µM) | 0.0625 (≈ 0.157 µM) | > 64 | 0.0625 (≈ 0.157 µM) | 0.0625 (≈ 0.157 µM) | 0.0625 (≈ 0.157 µM) | 0.0156 (≈ 0.0392 µM) | 0.0039 (≈ 0.00979 µM) | C=CCN(Cc1ccccc1C)CC(O)(Cn1cncn1)c1ccc(F)cc1F (configuration not stated)
16 | 0.0625 (≈ 0.149 µM) | 0.25 (≈ 0.597 µM) | 16 (≈ 38.2 µM) | 0.25 (≈ 0.597 µM) | 0.25 (≈ 0.597 µM) | 0.25 (≈ 0.597 µM) | 0.25 (≈ 0.597 µM) | 0.0625 (≈ 0.149 µM) | C=CCN(Cc1ccc(Cl)cc1)CC(O)(Cn1cncn1)c1ccc(F)cc1F (configuration not stated)
17 | 0.25 (≈ 0.54 µM) | 0.25 (≈ 0.54 µM) | > 64 | 0.25 (≈ 0.54 µM) | 0.25 (≈ 0.54 µM) | 0.0625 (≈ 0.135 µM) | 0.0625 (≈ 0.135 µM) | 0.0156 (≈ 0.0337 µM) | C=CCN(Cc1ccccc1Br)CC(O)(Cn1cncn1)c1ccc(F)cc1F (configuration not stated)
18 | 0.0625 (≈ 0.146 µM) | 0.0625 (≈ 0.146 µM) | > 64 | 0.25 (≈ 0.582 µM) | 0.25 (≈ 0.582 µM) | 0.25 (≈ 0.582 µM) | 0.0156 (≈ 0.0363 µM) | 0.0156 (≈ 0.0363 µM) | C=CCN(Cc1ccc([N+](=O)[O-])cc1)CC(O)(Cn1cncn1)c1ccc(F)cc1F (configuration not stated)
19 | 0.0625 (≈ 0.141 µM) | 0.25 (≈ 0.565 µM) | > 64 | 0.25 (≈ 0.565 µM) | 0.25 (≈ 0.565 µM) | 0.0625 (≈ 0.141 µM) | 0.0625 (≈ 0.141 µM) | 0.0156 (≈ 0.0353 µM) | C=CCN(Cc1ccc(C(=O)OC)cc1)CC(O)(Cn1cncn1)c1ccc(F)cc1F (configuration not stated)
20 | 0.25 (≈ 0.531 µM) | 1 (≈ 2.13 µM) | > 64 | 1 (≈ 2.13 µM) | 1 (≈ 2.13 µM) | 1 (≈ 2.13 µM) | 0.25 (≈ 0.531 µM) | 0.0156 (≈ 0.0332 µM) | C=CCN(Cc1ccc(C(=O)OC(C)C)cc1)CC(O)(Cn1cncn1)c1ccc(F)cc1F (configuration not stated)
21 | 1 (≈ 1.98 µM) | 1 (≈ 1.98 µM) | > 64 | 16 (≈ 31.7 µM) | 1 (≈ 1.98 µM) | 1 (≈ 1.98 µM) | 1 (≈ 1.98 µM) | 1 (≈ 1.98 µM) | C=CCN(Cc1ccc(C(=O)Oc2ccccc2)cc1)CC(O)(Cn1cncn1)c1ccc(F)cc1F (configuration not stated)
22 | 1 (≈ 2.06 µM) | 0.25 (≈ 0.516 µM) | > 64 | 0.0625 (≈ 0.129 µM) | 1 (≈ 2.06 µM) | 1 (≈ 2.06 µM) | 1 (≈ 2.06 µM) | 0.25 (≈ 0.516 µM) | C=CCN(Cc1ccc(C(=O)OCC(C)C)cc1)CC(O)(Cn1cncn1)c1ccc(F)cc1F (configuration not stated)
23 | 0.0625 (≈ 0.157 µM) | 0.25 (≈ 0.627 µM) | > 64 | 1 (≈ 2.51 µM) | 0.0625 (≈ 0.157 µM) | 0.25 (≈ 0.627 µM) | 0.0156 (≈ 0.0392 µM) | 0.0156 (≈ 0.0392 µM) | C=CCN(Cc1ccc(C)cc1)CC(O)(Cn1cncn1)c1ccc(F)cc1F (configuration not stated)
24 | 4 (≈ 7.42 µM) | 1 (≈ 1.86 µM) | > 64 | 4 (≈ 7.42 µM) | 16 (≈ 29.7 µM) | 4 (≈ 7.42 µM) | 1 (≈ 1.86 µM) | 0.25 (≈ 0.464 µM) | C=CCN(Cc1ccc(C(=O)Oc2ccc(Cl)cc2)cc1)CC(O)(Cn1cncn1)c1ccc(F)cc1F (configuration not stated)
